Data on 23 compounds can be found in ChEMBL document CHEMBL1149869, “Antifungal and antimycobacterial activity of 1-(3,5-diaryl-4,5-dihydro-1H-pyrazol-4-yl)-1H-imidazole derivatives” (2008).

As usually defined, the MIC is the smallest concentration in the dilution series that meets the test's criterion for growth inhibition.

Converted amounts (≈) assume the structure as drawn.

Holding throughout (type): functional
The subject of assay [1] is Candida albicans. Nature of the assay: Antifungal activity against Candida albicans 685 after 24 hrs. The gist of the method: (§1)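 Clinical isolate C. albicans 685 tested by NCCLS (1997) reference broth method; compound stocks 2 mg/mL in DMSO; miconazole and amphotericin B as standards; MIC read after 24 and 48 h incubation, each determined twice in duplicate experiments.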

In assay [2] the test system is Candida albicans. Nature of the assay: Antifungal activity against Candida albicans 685 after 48 hrs. The gist of the method:
as §1

The subject of assay [3] is Mycobacterium tuberculosis. The assay can be described thus: Antitubercular activity against Mycobacterium tuberculosis H37Rv micro-dilution Resazurin assay. The gist of the method:
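Microdilution Resazurin assay (MRA) run for 1 week against reference strain M. tuberculosis H37Rv. Compound stocks were 2 mg/mL in DMSO, with DMSO tested up to 2% (v/v). MIC was the lowest concentration preventing the blue-to-pink Resazurin colour change, read visually twice in duplicate experiments. Viable counts on agar from control and test wells.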
Background: Broth dilution looks for growth in wells or tubes with falling amounts of substance.

With `Clc1ccc(C2=NN[C@H](c3ccc(Cl)cc3Cl)[C@H]2n2ccnc2)c(Cl)c1` (racemic), the MIC worked out at 8 µg/mL (≈ 18.8 µM) in the assay on Candida albicans [1], 64 µg/mL (≈ 150 µM) in the assay on Candida albicans [2] and 8 µg/mL (≈ 18.8 µM) in assay [3].

On to `Brc1ccc(C2=NN(c3ccccc3)[C@H](c3ccc(Br)cc3)[C@H]2n2ccnc2)cc1` (racemic), for which the values for the MIC (against Candida albicans [1]; against Candida albicans [2]; in assay [3]) were 1 µg/mL (≈ 1.91 µM), 64 µg/mL (≈ 123 µM) and 8 µg/mL (≈ 15.3 µM), respectively.

`Cc1ccc(C2=NN(c3ccccc3)[C@H](c3ccc(C)cc3)[C@H]2n2ccnc2)cc1` (racemic): the MIC is 8 µg/mL (≈ 20.4 µM) with Candida albicans [1], 64 µg/mL (≈ 163 µM) in the assay on Candida albicans [2] and 4 µg/mL (≈ 10.2 µM) in assay [3].

In the case of `Clc1ccc(C2=NN(c3ccccc3)[C@H](c3ccc(Cl)cc3Cl)[C@H]2n2ccnc2)c(Cl)c1` (racemic), the MIC against Candida albicans [1] is 2 µg/mL (≈ 3.98 µM); with Candida albicans [2], over 64 µg/mL; in assay [3], 4 µg/mL (≈ 7.96 µM).

In turn, `NNC(=O)c1ccncc1` [ISONIAZID] showed an MIC in assay [3] of 0.5 µg/mL (≈ 3.65 µM).

`Fc1ccc(N2N=C(c3ccc(Cl)cc3)[C@H](n3ccnc3)[C@H]2c2ccc(Cl)cc2)cc1` (racemic): the MIC with Candida albicans [1] was 2 µg/mL (≈ 4.43 µM); against Candida albicans [2] it was over 64 µg/mL; in assay [3], 4 µg/mL (≈ 8.86 µM).

As for `Cc1ccc(C2=NN(c3ccc(F)cc3)[C@H](c3ccc(C)cc3)[C@H]2n2ccnc2)cc1` (racemic), the results for the MIC (against Candida albicans [1]; in the assay on Candida albicans [2]; in assay [3]) were 64 µg/mL (≈ 156 µM), 64 µg/mL (≈ 156 µM) and 4 µg/mL (≈ 9.74 µM), respectively.

For the compound `c1ccc(C2=NN(c3ccccc3)[C@H](c3ccccc3)[C@H]2n2ccnc2)cc1` (racemic), the MIC in the assay with Candida albicans [1] was found to be 0.06 µg/mL (≈ 0.165 µM); against Candida albicans [2] it was 1 µg/mL (≈ 2.74 µM); in assay [3] it was 8 µg/mL (≈ 22 µM).

Turning to `Clc1ccc(C2=NN(c3ccccc3)[C@H](c3ccc(Cl)cc3)[C@H]2n2ccnc2)cc1` (racemic), the values for the MIC (in the assay on Candida albicans [1]; against Candida albicans [2]; in assay [3]) were 2 µg/mL (≈ 4.62 µM), 64 µg/mL (≈ 148 µM) and 4 µg/mL (≈ 9.23 µM), respectively.

As for `Clc1ccc(C2=NN[C@H](c3ccc(Cl)cc3)[C@H]2n2ccnc2)cc1` (racemic), the MIC in the assay on Candida albicans [1] was found to be 4 µg/mL (≈ 11.2 µM); in the assay with Candida albicans [2], 16 µg/mL (≈ 44.8 µM); in assay [3] it was 8 µg/mL (≈ 22.4 µM).

For `Fc1ccc(N2N=C(c3ccccc3)[C@H](n3ccnc3)[C@H]2c2ccccc2)cc1` (racemic), the MIC with Candida albicans [1] is 0.06 µg/mL (≈ 0.157 µM); against Candida albicans [2], 1 µg/mL (≈ 2.61 µM); in assay [3], 8 µg/mL (≈ 20.9 µM).

Regarding `c1ccc(C2=NN[C@H](c3ccccc3)[C@H]2n2ccnc2)cc1` (racemic), the MIC against Candida albicans [1] is 16 µg/mL (≈ 55.5 µM); in the assay with Candida albicans [2], over 64 µg/mL; in assay [3], 16 µg/mL (≈ 55.5 µM).

In the case of `CN1N=C(c2ccc(Cl)cc2)[C@@H](n2ccnc2)[C@H]1c1ccc(Cl)cc1` (racemic), the figures for the MIC (in the assay on Candida albicans [1]; with Candida albicans [2]; in assay [3]) were 0.06 µg/mL (≈ 0.162 µM), 0.06 µg/mL (≈ 0.162 µM) and 8 µg/mL (≈ 21.5 µM), respectively.

Take `Clc1ccc(COC(Cn2ccnc2)c2ccc(Cl)cc2Cl)c(Cl)c1` (stereo not given) [MICONAZOLE]: the MIC with Candida albicans [1] stood at 0.06 µg/mL (≈ 0.144 µM); against Candida albicans [2], 0.12 µg/mL (≈ 0.288 µM).

Turning to `CN1N=C(c2ccc(Cl)cc2Cl)[C@@H](n2ccnc2)[C@H]1c1ccc(Cl)cc1Cl` (racemic), the figures for the MIC (against Candida albicans [1]; against Candida albicans [2]; in assay [3]) were 0.12 µg/mL (≈ 0.273 µM), 32 µg/mL (≈ 72.7 µM) and 16 µg/mL (≈ 36.4 µM), respectively.

Consider `Brc1ccc(C2=NN[C@H](c3ccc(Br)cc3)[C@H]2n2ccnc2)cc1` (racemic), for which the MIC against Candida albicans [1] was determined as 4 µg/mL (≈ 8.97 µM); against Candida albicans [2] it was 8 µg/mL (≈ 17.9 µM); in assay [3], 8 µg/mL (≈ 17.9 µM).

Regarding `C[C@@H]1[C@H](O)[C@@H](C)/C=C/C=C/C=C/C=C/C=C/C=C/C=C/[C@H](O[C@@H]2O[C@H](C)[C@@H](O)[C@H](N)[C@@H]2O)C[C@@H]2O[C@](O)(C[C@@H](O)C[C@@H](O)[C@H](O)CC[C@@H](O)C[C@@H](O)CC(=O)O[C@H]1C)C[C@H](O)[C@H]2C(=O)O` [AMPHOTERICIN B], the MIC with Candida albicans [1] and against Candida albicans [2] was 1 µg/mL (≈ 1.08 µM) throughout.

As to `CN1N=C(c2ccc(Br)cc2)[C@@H](n2ccnc2)[C@H]1c1ccc(Br)cc1` (racemic), the MIC in the assay on Candida albicans [1] turned out to be 0.06 µg/mL (≈ 0.13 µM); in the assay on Candida albicans [2], 0.06 µg/mL (≈ 0.13 µM); in assay [3] it was 8 µg/mL (≈ 17.4 µM).

With `Cc1ccc(C2=NN(C)[C@H](c3ccc(C)cc3)[C@@H]2n2ccnc2)cc1` (racemic), the MIC against Candida albicans [1] is 4 µg/mL (≈ 12.1 µM); in the assay on Candida albicans [2], 64 µg/mL (≈ 194 µM); in assay [3] it was 16 µg/mL (≈ 48.4 µM).

Consider `Fc1ccc(N2N=C(c3ccc(Cl)cc3Cl)[C@@H](n3ccnc3)[C@@H]2c2ccc(Cl)cc2Cl)cc1` (racemic), for which the results for the MIC (in the assay with Candida albicans [1]; against Candida albicans [2]; in assay [3]) were 1 µg/mL (≈ 1.92 µM), over 64 µg/mL and 16 µg/mL (≈ 30.8 µM), respectively.

For `Cc1ccc(C2=NN[C@@H](c3ccc(C)cc3)[C@@H]2n2ccnc2)cc1` (racemic), the MIC in the assay with Candida albicans [1] was 8 µg/mL (≈ 25.3 µM); with Candida albicans [2] it was 64 µg/mL (≈ 202 µM); in assay [3], 16 µg/mL (≈ 50.6 µM).

Consider `Fc1ccc(N2N=C(c3ccc(Br)cc3)[C@H](n3ccnc3)[C@H]2c2ccc(Br)cc2)cc1` (racemic), for which the MIC in the assay on Candida albicans [1] was 8 µg/mL (≈ 14.8 µM); in the assay on Candida albicans [2], over 64 µg/mL; in assay [3] it was 4 µg/mL (≈ 7.4 µM).

Turning to `CN1N=C(c2ccccc2)[C@@H](n2ccnc2)[C@H]1c1ccccc1` (racemic), the MIC is 1 µg/mL (≈ 3.31 µM) against Candida albicans [1], 64 µg/mL (≈ 212 µM) against Candida albicans [2] and 8 µg/mL (≈ 26.5 µM) in assay [3].
